Assays:
[1] = biological target: T1, MRP4 (Homo sapiens, UniProt O15439); test: Glucuronide excretion in HeLa1A1 cells with knock-down of MRP4; type: cell-based; conditions: knock-down of MRP4 transporter
T1 sequence (O15439 1-1325): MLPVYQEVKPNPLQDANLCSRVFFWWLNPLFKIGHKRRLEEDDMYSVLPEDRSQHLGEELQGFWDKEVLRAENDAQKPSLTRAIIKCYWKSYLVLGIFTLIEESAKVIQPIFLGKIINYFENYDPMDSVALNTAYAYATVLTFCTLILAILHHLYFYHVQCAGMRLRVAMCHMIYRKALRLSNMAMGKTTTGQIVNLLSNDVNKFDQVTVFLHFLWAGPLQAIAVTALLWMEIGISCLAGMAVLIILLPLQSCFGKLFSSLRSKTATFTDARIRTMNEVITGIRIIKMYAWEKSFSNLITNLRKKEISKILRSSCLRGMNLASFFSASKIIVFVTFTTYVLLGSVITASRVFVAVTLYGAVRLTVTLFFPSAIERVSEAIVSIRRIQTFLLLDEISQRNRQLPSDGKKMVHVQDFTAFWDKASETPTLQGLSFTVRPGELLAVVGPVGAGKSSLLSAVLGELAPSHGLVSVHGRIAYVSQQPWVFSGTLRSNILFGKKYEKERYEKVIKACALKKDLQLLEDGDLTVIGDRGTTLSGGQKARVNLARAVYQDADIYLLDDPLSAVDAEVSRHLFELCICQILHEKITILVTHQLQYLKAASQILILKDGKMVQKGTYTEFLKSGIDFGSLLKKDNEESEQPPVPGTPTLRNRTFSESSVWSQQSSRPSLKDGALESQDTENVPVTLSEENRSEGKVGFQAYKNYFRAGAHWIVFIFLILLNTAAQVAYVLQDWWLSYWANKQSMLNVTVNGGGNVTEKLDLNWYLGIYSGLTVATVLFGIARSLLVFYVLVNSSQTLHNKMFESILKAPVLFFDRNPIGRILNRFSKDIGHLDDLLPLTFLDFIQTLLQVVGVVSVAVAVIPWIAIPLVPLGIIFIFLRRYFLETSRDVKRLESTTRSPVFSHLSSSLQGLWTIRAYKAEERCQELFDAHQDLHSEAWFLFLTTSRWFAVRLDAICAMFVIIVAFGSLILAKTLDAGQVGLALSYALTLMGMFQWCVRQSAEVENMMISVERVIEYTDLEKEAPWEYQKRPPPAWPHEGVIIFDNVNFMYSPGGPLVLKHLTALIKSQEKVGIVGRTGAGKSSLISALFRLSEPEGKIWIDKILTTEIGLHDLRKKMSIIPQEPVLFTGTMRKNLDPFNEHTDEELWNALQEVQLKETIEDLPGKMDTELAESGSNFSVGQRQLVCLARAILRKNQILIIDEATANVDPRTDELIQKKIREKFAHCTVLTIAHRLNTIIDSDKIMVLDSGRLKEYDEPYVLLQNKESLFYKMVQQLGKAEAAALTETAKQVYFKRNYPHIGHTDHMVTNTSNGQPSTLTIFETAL
How it was run: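 HeLa1A1 cells at ~50% confluence transiently transfected with transporter shRNA plasmid (10 μg/mL); medium replaced at 6 h; scrambled shRNA as control. At confluence cells washed and incubated with test compound in HBSS. Extracellular glucuronide sampled over 2 h and intracellular glucuronide measured at the end. ER = V·dC/dt, CLapp = ER/Ci, fmet calculated; triplicate.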

[2] = biological target: T2, UGT1A1 (Homo sapiens, UniProt P22309); type: in vitro ADME; conditions: panel of HLMs (n = 9), substrate 10 μM, p = 0.049
T2 sequence (P22309 26-533): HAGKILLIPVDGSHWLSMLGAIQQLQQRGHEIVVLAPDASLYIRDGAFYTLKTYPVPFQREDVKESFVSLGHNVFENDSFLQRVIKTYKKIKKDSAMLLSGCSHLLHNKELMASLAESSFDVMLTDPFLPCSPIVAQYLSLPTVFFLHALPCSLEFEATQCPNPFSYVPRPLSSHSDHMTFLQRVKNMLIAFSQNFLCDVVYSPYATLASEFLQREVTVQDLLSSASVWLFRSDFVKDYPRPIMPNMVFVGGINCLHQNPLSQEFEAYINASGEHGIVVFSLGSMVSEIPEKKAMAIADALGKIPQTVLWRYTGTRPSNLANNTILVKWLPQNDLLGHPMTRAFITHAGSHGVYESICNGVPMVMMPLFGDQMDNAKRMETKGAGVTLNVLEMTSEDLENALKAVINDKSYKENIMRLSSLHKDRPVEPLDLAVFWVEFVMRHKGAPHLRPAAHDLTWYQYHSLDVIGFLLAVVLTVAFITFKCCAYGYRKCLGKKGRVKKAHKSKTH

[3] = tested on: severe acute respiratory syndrome coronavirus papain-like protease; conditions: read-out: inhibitory effects on severe acute respiratory syndrome coronavirus papain-like protease; cited from earlier work
[4] = tested on: human UGT1A1; conditions: cited from earlier work
[5] = tested on: expressed human CYP enzymes; test: Reaction phenotyping with twelve expressed CYP enzymes; type: in vitro ADME
How it was run: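 Twelve expressed human CYPs (1–1.2 mg/mL) with test compound 0.16–80 μM, NADPH 1 mM and MgCl2 in 50 mM Tris-HCl pH 7.4, 37 °C, 60 min. Controls lacked NADPH. Acetonitrile quench, then UHPLC-UV/Q-TOF MS. Formation rates given as pmol/min/mg protein. Kinetics fitted after Eadie–Hofstee inspection; CLint = Vmax/Km; triplicate.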

[6] = tested on: PPAR-γ; conditions: ref Ma et al., 2016; cited from earlier work

CC(C)=CCC/C(C)=C/Cc1cc(-c2coc3cc(O)ccc3c2=O)ccc1O [CA, Corylifol A]
fmet value of CA [1]: significant decrease
correlation (r) between CA-7-O-glucuronidation and β-estradiol-3-O-glucuronidation [2]: 0.668
IC50 [3]: 32300 ± 3200 nM
IC50 [4]: 650 nM
Ki [4]: 790 nM
metabolism of CA ([5]; CYP1A2, 1B1, 2A6, 2B6, 2E1, 3A4 and 3A5): cannot metabolize CA at all
CLint values (phase I metabolic activities) ([5]; range over CYP1A1, 2C8 and 2C19): 13.01 to 49.36 µL/min/mg
in vitro PPAR-γ activation [6]: PPAR-γ activation

— publication PMC7396962 (Xenobiotica; the fate of foreign compounds in biological …, 2020)
